KCNK3 inh – human KCNK3 channel inhibitors, primary screen, CHO cells, FluxOR thallium flux, B-score; B-score at 10 µM; Potassium channel subfamily K member 3 (Homo sapiens), O14649; 340,000 tested, 0.84% active; FluxOR fluorescence; stronger effect = lower value;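 active means B-score under library mean minus 4 SD, starting fluorescence ratio at most library mean plus 5 SD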;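 further: more negative B-score means stronger inhibition of thallium flux through KCNK3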
Kir21 block – inhibitors of mouse Kir2.1 inward-rectifier potassium channel. Inward rectifier potassium channel 2 (Mus musculus), P35561. HEK293-Kir2.1, FluxOR thallium flux fluorescence; stronger effect = lower value. B-score at 10 µM. 310,000 tested, 0.85% active. AID 1672, 2009;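 active means fluorescence ratio B-score at or below minus 3 SD of library scores, with starting-brightness B-score within 2 SD, cut at about -4.2 in these data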;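 further: channel flux triggered by added potassium and thallium sulfate stimulus; B-score of peak minus minimum fluorescence over baseline after thallium stimulus; more negative B-score means stronger Kir2.1 block with less thallium influx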
KCNQ1 block – inhibitors of human KCNQ1 channel, primary screen, cell-based, thallium flux, high-throughput; Potassium voltage-gated channel subfamily KQT member 1 (Homo sapiens), P51787; CHO-K1 KCNQ1, FluxOR thallium flux fluorescence; stronger effect = higher value; B-score at 10 µM; 310,000 tested, 1.3% active;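 active means compounds whose thallium flux B-score, printed positive for inhibition, exceeds three library SD while starting fluorescence stays within three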;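 further: channel opened by potassium depolarization with thallium stimulus after 20 min compound exposure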
hERG protect – hERG rescue from dofetilide block, primary screen, cell-based, CHO-hERG, FluxOR thallium flux, dofetilide IC70 | Voltage-gated inwardly rectifying potassium channel KCNH2 (Homo sapiens), Q12809 | dofetilide IC70 present | activation (rescue from dofetilide block), less the hit threshold, % at 10 µM | 310,000 tested, 0.51% active | AID 1511, 2009;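 active means activation above the mean of controls blocked by dofetilide plus 5 SD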;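 further: thallium influx through hERG after potassium depolarization seen as dye fluorescence rise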
KCNK9 inh – KCNK9 potassium channel inhibitors, primary screen, HEK293 cells, thallium flux. Potassium channel subfamily K member 9 (Homo sapiens), Q9NPC2. FluxOR thallium flux fluorescence; stronger effect = lower value. B-score at 10 µM. 310,000 tested, 1.2% active;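 active means ratio B-score over 3 SD below the library mean, with starting fluorescence within 5 SD of its mean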;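 further: negative B-score means less thallium flux so channel inhibition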
KCNQ1 act – potentiators or activators of KCNQ1 channel, primary screen, cell-based, thallium flux, high-throughput | 310,000 tested, 0.35% active | CHO-K1 KCNQ1, thallium flux FluxOR fluorescence; stronger effect = higher value | B-score at 10 µM | Potassium voltage-gated channel subfamily KQT member 1 (Homo sapiens), P51787;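 active means fluorescence ratio B-score, a plate-corrected score, at least three library SD, with initial intensity B-score within 5 SD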
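assay system = KCNQ1-transfected CHO-K1 cells | medium = assay buffer with matched DMSO | probe or stimulus = depolarizing K+/Tl+ stimulus, K2SO4 and Tl2SO4 each 12.5 mM in 5x stock | dosing = single dose | incubation = dye 90 min, compound 20 min, room temperature | detection = kinetic FluxOR fluorescence, 10 s baseline plus 110 s post-stimulus | evaluation = ratio B score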
KCNQ1 block val – KCNQ1 potassium channel inhibitors, confirmation, cell-based, Tl flux, duplicate. shares compounds with KCNQ1 block. KCNQ1 cell line, FluxOR thallium flux fluorescence. inhibition, % at 10 µM. 1,600 tested, 93% active;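 active means primary screen active, with duplicate mean exceeding buffer control mean plus 3 SD of buffer wells, cut at about 28% in these data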
CHO KCNQ1 ctr – thallium flux effects in parental CHO cells, counter-screen for KCNQ1 inhibitor project, cell-based, Tl flux; shares compounds with KCNQ1 block; AID 588366, 2011; 1,600 tested, 21% active; parental CHO-K1, FluxOR thallium flux fluorescence ratio; stronger effect = lower value; zero means no signal rise above baseline; fluorescence ratio (Tl flux) at 10 µM;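 active means mean of duplicate thallium-flux fluorescence ratios in parental host cells more than 5 SD below the buffer control mean, cut at about 0.38 in these data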;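 further: ratio is peak minus minimum fluorescence divided by baseline fluorescence; actives read low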
KCNQ1 ephys val – KCNQ1 channel inhibitors, confirmation, orthogonal assay, cell-based, automated electrophysiology | shares compounds with KCNQ1 block | KCNQ1-CHO cells, automated patch clamp current | calls only at 10 µM | 490 tested, 20% active | AID 624120, 2012;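 active means KCNQ1 current drop exceeding 3 SD of negative control wells, seen in both duplicate runs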;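 further: steady state current during a 2 s step from -80 to +40 mV; negative values mean current inhibition and positive values mean potentiation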
KCNQ2 inh – KCNQ2 channel inhibition, selectivity assay for KCNQ1 inhibitor project, cell-based; 1,600 tested, 71% active; KCNQ2 cells, FluxOR thallium flux fluorescence; inhibition, % at 10 µM; shares compounds with KCNQ1 block;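 active means mean percent inhibition of the KCNQ2 thallium signal more than 5 SD above the buffer-only control wells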;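 further: KCNQ2 expressed in CHO cells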
Target sequence (O88943 whole entry, looked up): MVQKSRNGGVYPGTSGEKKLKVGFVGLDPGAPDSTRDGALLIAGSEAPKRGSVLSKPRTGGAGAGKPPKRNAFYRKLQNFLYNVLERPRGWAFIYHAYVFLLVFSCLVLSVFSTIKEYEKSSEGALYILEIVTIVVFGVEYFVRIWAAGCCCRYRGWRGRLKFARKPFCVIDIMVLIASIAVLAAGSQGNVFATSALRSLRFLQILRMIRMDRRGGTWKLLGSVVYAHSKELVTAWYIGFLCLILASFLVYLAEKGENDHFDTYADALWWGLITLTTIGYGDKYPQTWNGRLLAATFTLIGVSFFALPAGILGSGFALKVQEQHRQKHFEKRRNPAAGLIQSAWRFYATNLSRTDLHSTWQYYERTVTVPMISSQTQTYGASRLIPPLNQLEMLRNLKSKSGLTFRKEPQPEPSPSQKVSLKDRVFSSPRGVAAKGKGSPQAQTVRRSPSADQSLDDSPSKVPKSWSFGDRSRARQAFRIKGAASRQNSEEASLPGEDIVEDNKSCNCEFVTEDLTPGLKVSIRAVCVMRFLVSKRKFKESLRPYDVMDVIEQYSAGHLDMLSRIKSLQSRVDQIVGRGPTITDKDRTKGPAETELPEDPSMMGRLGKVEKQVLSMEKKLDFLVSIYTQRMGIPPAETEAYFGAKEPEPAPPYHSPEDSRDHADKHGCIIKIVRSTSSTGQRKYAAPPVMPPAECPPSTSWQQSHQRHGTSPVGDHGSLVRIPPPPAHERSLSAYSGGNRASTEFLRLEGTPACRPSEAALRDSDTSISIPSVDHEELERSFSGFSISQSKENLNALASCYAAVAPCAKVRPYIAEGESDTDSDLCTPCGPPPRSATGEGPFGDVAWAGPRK
KCNQ1-KCNE1 inh – KCNQ1/KCNE1 channel inhibition, selectivity assay for KCNQ1 inhibitor project, CHO-K1 cells, thallium flux, FluxOR. AID 652147, 2013. inhibition, % at 10 µM. shares compounds with KCNQ1 block. FluxOR thallium flux fluorescence. 1,600 tested, 77% active;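 active means mean percent inhibition of duplicate wells above the buffer-only control mean plus 3 SD of those controls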
A number is an active result; n = inactive; x = not tested or not shown; + = active, no number. Only some compounds are listed: those with a hit (about 3.7% of all), similar ones and a draw of the others.

SMILES	KCNK3 inh	Kir21 block	KCNQ1 block	hERG protect	KCNK9 inh	KCNQ1 act	KCNQ1 block val	CHO KCNQ1 ctr	KCNQ2 inh	KCNQ1-KCNE1 inh	others
COc1cc2c(cc1OC)C(c1ccccc1OC(C)C)CC(=O)N2 (stereo not drawn)	n	n	n	n	n	n	x	x	x	x
Cc1onc(-c2ccccc2)c1CNC(=O)Nc1cccc(Cl)c1	n	n	7	n	n	n	76	n	74%	79%
CC(OC(=O)/C=C/c1ccc2ccccc2n1)C(=O)N(C)c1ccccc1 (stereo not drawn)	n	x	x	x	x	x	x	x	x	x
CC(=O)c1ccc(NC(=S)NC2CCCC(C)C2C)cc1 (stereo not drawn)	n	n	7	n	n	n	47	n	n	34%
CC1(C)CC(=O)C2=C(C1)N(c1ccccc1)C(=O)C2(O)C(F)(F)F (stereo not drawn)	n	n	n	n	n	n	x	x	x	x
O=C(c1ccco1)N1CCC(c2nc3c(nnn3Cc3c(Cl)cccc3Cl)c(=O)[nH]2)CC1	n	n	n	n	n	n	x	x	x	x
COc1ccc(N(C(=O)Nc2ccc(Cl)cc2)C2=NCCC2)cc1	n	n	12	n	n	n	130	0.37	132%	200%
Cc1ccc(-c2csc(N3CCC(NS(=O)(=O)c4ccc5c(c4)OCCO5)CC3)n2)cc1	n	n	6	n	n	n	106	n	96%	100%	KCNQ1 ephys val=n
Cc1nc2ccc(Br)cc2c(-c2ccccc2)c1C(=O)O	n	n	6	n	n	n	n	n	96%	n
CC(Oc1cccc(Cl)c1)C(=O)Nc1ccccc1N1CCCCC1 (stereo not drawn)	n	n	9	n	-7.81	n	115.5	n	83.7%	138.5%	KCNQ1 ephys val=n
COC(=O)N/N=C/c1cccc(OCCSc2ccc(Cl)cc2)c1	n	n	n	n	n	n	x	x	x	x
CNC(=S)Nc1ccc(C23CC4CC(CC(C4)C2)C3)cc1	n	n	7	n	n	n	74	n	65%	90%
Cc1ccc(C2C(C#N)=C(N)Oc3c2sc2ccccc32)o1 (stereo not drawn)	x	n	n	n	n	n	x	x	x	x
Cc1cccc(OCC(=O)Nc2ccc3c(c2)nc(CCN2CCN(C)CC2)n3C)c1	n	n	9	n	n	n	n	n	n	n
CC(C)N1C(=O)CCC1C(=O)NC1CCCC1 (stereo not drawn)	n	n	n	n	n	n	x	x	x	x
Cc1ccc(-n2c(-c3ccc(Br)cc3)c[n+]3c2CCc2ccc4cccnc4c2-3)cc1	-11	-14	19	n	n	n	136	0.32	120%	184%
CCOC(=O)c1cnc(SC)nc1Oc1cccc(NS(=O)(=O)c2ccccc2)c1	n	n	7	n	n	n	56	n	93%	50%
Cc1cc(C)c(-c2cc(NC(=O)CSc3n[nH]c(N)n3)n(-c3ccccc3)n2)cc1C	n	n	7	n	n	n	78	n	89%	128%
O=C1/C(=C\c2cc([N+](=O)[O-])ccc2O)SC(=S)N1Cc1ccc(Cl)cc1	n	n	17	n	n	n	165	0.22	n	n
Fc1ccc(-c2nc3ccccc3[nH]2)cc1	n	n	n	n	n	n	x	x	x	x
Cc1cccc(OC(=O)n2c(=S)oc3cc(Cl)ccc32)c1	n	x	x	x	x	x	x	x	x	x
Cc1ccccc1OCCCCc1c(C)n[nH]c1C	n	n	7	n	n	n	109	n	97%	80%	KCNQ1 ephys val=n
CC(C)(C)c1ccc(C(=O)Cn2cnnc2C#N)cc1	n	n	6	n	n	n	79	n	n	36%
O=C(Nc1cccc(Cl)c1)N(CCN1CCOCC1)Cc1ccccc1F	n	n	n	n	n	n	x	x	x	x
O=C(NCc1ccccc1)c1cccc(COc2cccc(Cl)c2)c1	-10.6	n	8	n	n	n	125.5	0.355	94.7%	156.0%
SMILES	KCNK3 inh	Kir21 block	KCNQ1 block	hERG protect	KCNK9 inh	KCNQ1 act	KCNQ1 block val	CHO KCNQ1 ctr	KCNQ2 inh	KCNQ1-KCNE1 inh	others
Cc1c(Cl)c(C(=O)NNC(=S)Nc2ccc(F)cc2)nn1C	n	n	n	n	n	n	x	x	x	x
COn1c(=O)c(-c2ccccc2)[n+]([O-])c2ccccc21	n	n	n	n	n	n	x	x	x	x
CC(=O)c1c(C)n(CC(=O)NCc2ccco2)c2ccccc12	n	n	10	n	n	n	33.0	n	n	50.0%
S=C(NCc1ccco1)Nc1ccc(Oc2ccccc2)cc1	n	n	8	n	n	n	45.0	n	59.3%	66.0%
COc1ccccc1N(CC(=O)NCC1CCCO1)C(=O)Cn1nnc(-c2cccs2)n1 (stereo not drawn)	n	n	n	n	n	n	x	x	x	x
O=C1c2ccccc2C(=O)N1CSc1nnc2c3ccccc3n(CCc3ccccc3)c2n1	n	n	6	n	n	n	42	n	78%	n
CCN(CC(=O)NC1CCS(=O)(=O)C1)c1ccc([N+](=O)[O-])cc1C#N (stereo not drawn)	n	x	x	x	x	x	x	x	x	x
O=C(Nc1ccncc1)Nc1cccc(Cl)c1	n	n	7	n	n	n	52	n	n	46%
Cc1cc(=O)[nH]c(SCC(=O)N2CCCC2)n1	n	x	x	x	x	x	x	x	x	x
COc1cccc(C(=O)NCCSCc2c(F)cccc2Cl)c1	n	n	n	n	n	n	x	x	x	x
CC(C)(C)n1nnnc1C(c1cccnc1)N(Cc1ccccc1)Cc1ccco1 (stereo not drawn)	n	n	n	n	n	n	x	x	x	x
CCOc1ccc(S(=O)(=O)N2CCN(Cc3ccc4c(c3)OCO4)CC2)cc1OCC	n	n	n	n	n	n	x	x	x	x
COc1ccccc1-c1c(C)oc2cc(OCC(=O)OCc3ccccc3)ccc2c1=O	n	n	n	n	n	n	x	x	x	x
C=CCN(c1nc(C)c(Br)c(OC)n1)S(=O)(=O)c1ccc(C)cc1	n	n	7	n	n	n	113.0	n	118.0%	83.0%	KCNQ1 ephys val=n
